By logD is commonly meant lipophilicity at a set pH, counting ionised and neutral species. Low readings indicate a more hydrophilic compound, high ones a more lipophilic compound. What is called logP is a log measure of how a compound divides between an organic and an aqueous phase. A higher logP goes with higher lipophilicity.

Holding throughout (type): physicochemical
Series [1] can be described thus: Dissociation constant, pKa of compound in water by Sirius T3 apparatus based potentiometric titration analysis.
Series [2] can be described thus: Distribution coefficient, logD of compound at pH 8 by Sirius T3 apparatus based potentiometric titration analysis. The conditions noted are these: octanol/water.
Series [3] in a line: Octanol/water partition coefficient, logP of compound by Sirius T3 apparatus based potentiometric titration analysis. A digest of the protocol:
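Measured by potentiometric (pH-metric) titration in an immiscible octanol–water biphasic system on a Sirius T3. Run at 25 °C at constant ionic strength (0.15 M KCl), using the pKa values determined earlier on the same instrument. Samples came from 50 mM DMSO stocks.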

Series [4] is described as follows: Distribution coefficient, logD of compound at pH 3 by Sirius T3 apparatus based potentiometric titration analysis. The conditions noted are these: octanol/water.
Series [5] is described as follows: Dissociation constant, pKa of compound in DMSO by Sirius T3 apparatus based potentiometric titration analysis.
Series [6] can be described thus: Dissociation constant, pKa of compound measured under acidic conditions by Sirius T3 apparatus based potentiometric titration analysis.

A value given as a limit tells only on which side of the number the result lay.

In series [1], `Cc1cccc(C(N)=O)c1` yielded a pKa above 12.
In series [1], `Cc1cccc(CC(=O)O)c1` yielded a pKa of 4.13. For the same compound, the logD was -0.7 in series [2] and 1.35 in series [4]. Besides, the logP in series [3] stood at 1.98.
In series [5], `Cc1cccc(-c2nnn[nH]2)c1` showed a pKa of 4.07. Besides, the figures for the logD in series [2] and in series [4] were -0.95 and 1.1, respectively. In addition, the logP in series [3] was determined as 1.75.
As to `Cc1cccc(C2=C(O)COC2=O)c1`, the pKa in series [5] came out at 2.95. The logD in series [2] is -0.87; in series [4] it was 1.26. The same compound gave a logP in series [3] of 2.32.
Regarding `Cc1cccc(C/C(N)=N/O)c1`, the values for the pKa in series [1] and in series [6] were above 12 and 5.27, respectively.
For `Cc1cccc(/C(N)=N/O)c1`, in that order: above 12 and 4.97.
`Cc1cccc(-c2noc(S)n2)c1`: the pKa in series [5] was found to be 2.64. For the same compound, the logD is -0.7 in series [2] and 1.44 in series [4]. The compound further yielded a lipophilicity (logP) in series [3] of 2.65.
For `Cc1cccc(CC(=O)NS(C)(=O)=O)c1`, in that order: 4.63, -1.58, 0.44 and 0.97.
The corresponding values for `Cc1cccc(Cc2noc(S)n2)c1` are 3.19, -0.7, 1.42 and 2.39.
Turning to `Cc1cccc(CC(N)=O)c1`, the pKa in series [1] is above 12.
For `Cc1cccc(Cc2nsc(O)n2)c1`, in series [5], the pKa was found to be 6.35. Moreover, the logD was determined as 0.42 in series [2] and 2.02 in series [4]. For the same compound, the logP in series [3] is 2.15.
For `Cc1cccc(-c2nsc(O)n2)c1`, in that order: 5.99, 0.34, 2.04 and 2.22.
In series [1], `Cc1cccc(Cc2noc(O)n2)c1` registered a pKa of 5.59. Moreover, the logD in series [2] was -0.42; in series [4] it was 1.39. In series [3], this compound registered a logP of 1.63.
The corresponding values for `Cc1cccc(-c2noc(O)n2)c1` are 5.12, -1.11, 0.8 and 1.14.
In turn, `Cc1cccc(Cc2nnn[nH]2)c1` came in with a pKa in series [5] of 4.73. For the same compound, the logD in series [2] is -0.96; in series [4] it was 1.07. Further, the logP in series [3] is 1.51.
Consider `Cc1cccc(C(=O)O)c1`, for which the pKa in series [1] was 3.99.

For the origin of these results see ChEMBL document CHEMBL4699541, “Fragment based drug design and diversity-oriented synthesis of carboxylic acid isosteres” (Bioorg Med Chem, 2020).
